Compound activity as filed in PubChem BioAssay.
IDH1 mut inh: inhibitors of IDH1 R132H reductase, primary screen, biochemical, plate reader, single point. Isocitrate dehydrogenase [NADP] cytoplasmic (Homo sapiens), O75874. diaphorase/resazurin fluorescence, 60 min. inhibition, % at 10 µM. actives 0.18% (n = 70,000); in the data active means inhibition above about 34%; inconclusive means no clear call, values can overlap the other calls; inactive means below about 11%;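 further: 0% = DMSO and 100% = no enzyme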
GASC1 inh: inhibitors of GASC-1 (KDM4C) histone demethylase, primary screen, biochemical, single concentration HTS; GST-KDM4C 2-372, H3K9me3 peptide, LANCE TR-FRET; actives 0.15% (n = 96,000); Lysine-specific demethylase 4C (Homo sapiens), Q9H3R0; AID 720574, 2013; inhibition, % at 12.5 µM;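 active means mean replicate inhibition above about 25%, with at least 55% of replicates also reaching it, limit read from the data, passing the limit was not always enough; inconclusive means only one of those two conditions met; inactive means neither condition met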
Target sequence (Q9H3R0 2-372 limits assumed): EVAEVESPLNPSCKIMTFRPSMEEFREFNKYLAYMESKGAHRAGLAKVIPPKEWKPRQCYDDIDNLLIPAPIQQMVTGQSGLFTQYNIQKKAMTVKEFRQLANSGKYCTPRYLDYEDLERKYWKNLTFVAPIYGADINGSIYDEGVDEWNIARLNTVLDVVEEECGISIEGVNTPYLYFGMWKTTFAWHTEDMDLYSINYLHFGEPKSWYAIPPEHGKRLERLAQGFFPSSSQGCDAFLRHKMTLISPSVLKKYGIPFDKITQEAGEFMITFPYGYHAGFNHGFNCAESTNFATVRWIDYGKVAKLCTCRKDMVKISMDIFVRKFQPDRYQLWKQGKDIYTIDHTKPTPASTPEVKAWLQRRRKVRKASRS
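Compound: one test concentration per compound; Material: GST-GASC-1 enzyme fragment 2-372; Amount: GASC-1 enzyme at 10 nM final in reaction; Also added: H3K9me3 peptide substrate, Fe(II), 2-oxoglutarate; Technique: LANCE TR-FRET; Times: 30 min demethylation and 1 h detection at room temperature.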
T cruzi growth-1: T. cruzi intracellular proliferation inhibitors, primary screen, cell-based, beta-gal Tulahuen parasites, NIH3T3 host, luminescence | T. cruzi beta-gal in NIH3T3, GalScreen luminescence, 90 h | inhibition, % at 8.34 µM | actives 5.9% (n = 77,000) | AID 624255, 2012;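 active means mean inhibition above about 93%, with at least 55% of replicates each passing it, limit read from the data, passing the limit was not always enough; inconclusive means only one of those two conditions holds; inactive means neither condition holds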
T cruzi growth-2: T. cruzi intracellular proliferation inhibitors, confirmation, cell-based, NIH3T3 host, beta-gal parasite, luminescence, cherry-pick; shares compounds with T cruzi growth-1; T. cruzi beta-gal in NIH3T3, GalScreen luminescence, 90 h; inhibition, % at 8.35 µM; actives 72% (n = 5,600); AID 651739, 2012;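 active means mean replicate inhibition above about 95% and at least 55% of replicates individually reaching it, limit read from the data; inconclusive means only one of the two criteria is met; inactive means neither criterion is met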
T cruzi growth-3: inhibitors of intracellular T. cruzi replication, confirmation, NIH3T3 host cells, beta-gal parasites, cherry-pick, set 2. shares compounds with T cruzi growth-1. T. cruzi beta-gal in NIH3T3, GalScreen luminescence, 90 h. inhibition, % at 2.09 µM. actives 21% (n = 5,600);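 active means mean inhibition above about 95%, with at least 55% of replicates also reaching it, limit read from the data; inconclusive means meets just one of the two conditions; inactive means meets neither condition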;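 further: plate controls were neutral control median for no effect and positive control median for full effect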
3T3 cytotox: cytotoxicity in mouse NIH/3T3 fibroblasts, confirmation, cytotoxicity control for T. cruzi proliferation inhibitor project, cell-based, cherry-pick, single point | shares compounds with T cruzi growth-1 | NIH/3T3 viability, CellTiter-Glo ATP luminescence, 90 h | cytotoxicity (signal decrease), % at 8.35 µM | actives 14% (n = 5,600) | AID 651742, 2012;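 active means mean signal decrease across replicates above about 35% based on untreated-well scatter, with enough replicates individually passing, limit read from the data; inconclusive means no rule stated though some were filed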;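 further: 0% = median of neutral control wells and 100% = median of positive control wells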
NIH3T3 tox 2: NIH/3T3 fibroblast cytotoxicity, confirmation, cytotoxicity control, cell-based, cherry-pick, single point, set 2; shares compounds with T cruzi growth-1; NIH/3T3 viability, CellTiter-Glo ATP luminescence, 90 h; inhibition, % at 24.9 µM; actives 56% (n = 5,600); AID 651744, 2012;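 active means mean loss of cell viability signal at or above a set limit, and enough replicates individually reaching it; inconclusive means meets only the mean limit or only the replicate share; inactive means meets neither condition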;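 further: 0% = median of neutral control wells and 100% = median of positive control wells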
The depositor's hits bear a star. The sample as a whole holds a higher share of hits than the screen did.

What do the screens show for `CCN1[C@@H]2c3ccc(-c4cccc(F)c4)c(=O)n3C[C@@H]2[C@@H](CO)[C@@H]1C(=O)N[C@@H](C)c1ccccc1`?
GASC1 inh: 2; T cruzi growth-1: 102*; T cruzi growth-2: 25; T cruzi growth-3: 30; 3T3 cytotox: 1; NIH3T3 tox 2: 25*

How did C[C@H]1CN([C@@H](C)CO)C(=O)c2cccc(NS(C)(=O)=O)c2O[C@H]1CN(C)S(C)(=O)=O do in these assays?
IDH1 mut inh: 0; GASC1 inh: 5; T cruzi growth-1: 32

What do the screens show for `Cc1cccc(-c2ccc([C@@H]3[C@@H](CO)N4C(=O)CN(C(=O)c5cccnc5)C[C@@H]34)cc2)c1`?
GASC1 inh: 0

How did COc1ccc(C(=O)N2C[C@H]3[C@@H](c4ccccc42)[C@@H](CO)N3C(=O)Cc2ccccn2)cc1 do in these assays?
GASC1 inh: 0; T cruzi growth-1: 10

Results for CO[C@H]1CN(C)C(=O)c2ccc(NS(=O)(=O)c3cccc(Cl)c3)cc2OC[C@@H](C)NC[C@@H]1C ?
IDH1 mut inh: 0; GASC1 inh: 0; T cruzi growth-1: 97*; T cruzi growth-2: 80; T cruzi growth-3: 13; 3T3 cytotox: 0; NIH3T3 tox 2: -15

How did CN1C(=O)c2cc(NC(=O)Cc3cccs3)ccc2OC[C@H]2O[C@@H](CC(=O)N[C@H]3CCN(Cc4ccccc4)C3)CC[C@H]21 do in these assays?
GASC1 inh: 7; T cruzi growth-1: 75

What do the screens show for `O=C(C[C@@H]1C[C@@H]2c3cc(NC(=O)Nc4ccccc4F)ccc3O[C@@H]2[C@H](CO)O1)NC1CCCCC1`?
IDH1 mut inh: 0; GASC1 inh: 1; T cruzi growth-1: -10

What do the screens show for `C[C@H](CO)N1C[C@H](C)[C@H](CN(C)Cc2cccnc2)Oc2cc(/C=C/c3ccccc3)ccc2S1(=O)=O`?
IDH1 mut inh: -1; GASC1 inh: -1; T cruzi growth-1: 107*; T cruzi growth-2: 100*; T cruzi growth-3: 97*; 3T3 cytotox: inconclusive; NIH3T3 tox 2: 31*

What do the screens show for `CC(C)CC#Cc1ccc2c(c1)O[C@H](CN(C)S(=O)(=O)c1ccc(F)cc1)[C@H](C)CN([C@@H](C)CO)S2(=O)=O`?
IDH1 mut inh: 0; GASC1 inh: -1

Results for CN1c2ccc(-c3ccc(F)cc3)cc2[C@H]2[C@H](CCN2C(=O)C2CCOCC2)[C@@H]1CO ?
GASC1 inh: 1; T cruzi growth-1: 102*; T cruzi growth-2: 104*; T cruzi growth-3: 69; 3T3 cytotox: -3; NIH3T3 tox 2: 0

How did CC(=O)NC[C@@H]1[C@H](c2ccc(-c3cccnc3)cc2)[C@H](CO)N1C(=O)C1CCC1 do in these assays?
GASC1 inh: -1; T cruzi growth-1: 7

How did C[C@@H]1CCCCO[C@@H](CN(C)C(=O)Nc2ccccc2)[C@H](C)CN([C@@H](C)CO)C(=O)c2cc(NC(=O)Nc3ccc(F)cc3)ccc2O1 do in these assays?
IDH1 mut inh: 0; GASC1 inh: 0; T cruzi growth-1: 97*; T cruzi growth-2: 114*; T cruzi growth-3: 58; 3T3 cytotox: -16; NIH3T3 tox 2: -20

What do the screens show for `Cc1noc(C)c1NC(=O)Nc1ccc2c(c1)C(=O)N([C@@H](C)CO)C[C@@H](C)[C@@H](CN(C)S(=O)(=O)c1ccc(Cl)cc1)OCCCC[C@@H](C)O2`?
IDH1 mut inh: 2; GASC1 inh: -2; T cruzi growth-1: 72

What do the screens show for `C[C@@H]1CN([C@@H](C)CO)C(=O)c2cc(NC(=O)Nc3ccc(F)cc3)ccc2O[C@@H](C)CCCCO[C@@H]1CN(C)CC1CCCCC1`?
IDH1 mut inh: 0; GASC1 inh: 0; T cruzi growth-1: 117*; T cruzi growth-2: 99*; T cruzi growth-3: 43; 3T3 cytotox: inconclusive; NIH3T3 tox 2: 103*

What do the screens show for `O=C(C[C@@H]1CC[C@@H]2[C@H](COC[C@@H](O)CN2C(=O)c2ccncc2)O1)NCc1ccc(-c2ccccc2)cc1`?
GASC1 inh: -1; T cruzi growth-1: -66

Results for C[C@@H]1CN([C@@H](C)CO)C(=O)c2cc(NC(=O)Nc3ccccc3)ccc2O[C@H]1CN(C)Cc1ccc(Oc2ccccc2)cc1 ?
GASC1 inh: 1; T cruzi growth-1: 58

How did CCC(=O)N1CCCCN2[C@H](CO)[C@@H](c3ccc(C#Cc4cccnc4)cc3)[C@@H]2C1 do in these assays?
GASC1 inh: -1; T cruzi growth-1: 44

Results for C[C@@H]1CCCCO[C@H](CN(C)Cc2ccc(C(F)(F)F)cc2)[C@@H](C)CN([C@@H](C)CO)C(=O)c2cc(NC(=O)Nc3ccc(F)cc3)ccc2O1 ?
IDH1 mut inh: -4; GASC1 inh: -1; T cruzi growth-1: 93

Results for COc1cccc2cc(C(=O)C3C(=O)C(=O)N(Cc4ccco4)C3c3cccnc3)oc12 (centres undefined) ?
IDH1 mut inh: 1

What do the screens show for `O=C(NC1CCCC1)[C@H]1[C@H](CO)[C@H]2Cn3c(ccc(-c4ccccc4)c3=O)[C@@H]1N2`?
GASC1 inh: -1

How did CN1C(=O)c2cc(NS(=O)(=O)c3ccc(F)cc3)ccc2OC[C@@H]2O[C@H](CC(=O)O)CC[C@H]21 do in these assays?
GASC1 inh: 0; T cruzi growth-1: 103*; T cruzi growth-2: -22; T cruzi growth-3: -6; 3T3 cytotox: 2; NIH3T3 tox 2: 5

How did C/C=C/c1ccc([C@H]2[C@@H](C#N)N(c3nc(CC)cs3)[C@H]2CO)cc1 do in these assays?
GASC1 inh: -2; T cruzi growth-1: 109*; T cruzi growth-2: 103*; T cruzi growth-3: 111*; 3T3 cytotox: 19; NIH3T3 tox 2: inconclusive

What do the screens show for `COc1ccc(NC(=O)N(C)C[C@H]2OCCCC[C@@H](C)Oc3ccc(NC(=O)C4CCCCC4)cc3C(=O)N([C@@H](C)CO)C[C@H]2C)cc1`?
IDH1 mut inh: 3; GASC1 inh: 0; T cruzi growth-1: 97*; T cruzi growth-2: 98*; T cruzi growth-3: 40; 3T3 cytotox: -30; NIH3T3 tox 2: -21

Results for COC(=O)[C@H]1[C@H](CO)[C@H]2Cn3c(ccc(-c4cccc(C(=O)N(C)C)c4)c3=O)[C@H]2N1CC1CC1 ?
GASC1 inh: 2; T cruzi growth-1: 44
